CaV13 FRET inh: Disruptors of the CACNA1D IQ motif to Ca2+-dependent inactivation inhibitor domain association, primary screening, Förster resonance energy transfer in intact living …; HEK cells, CFP/YFP FRET ICDI-IQ, plate reader, 10 min; percent FRET-ratio fall versus neutral wells; inhibition, % at 12.3 µM; 340,000 tested, 0.098% active;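 active = mean replicate inhibition of at least 30% and at least 1% of replicates passing that level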;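 also: 0% = median of the neutral control wells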
TWEAK Fn14 block: inhibitors of TWEAK-Fn14 signaling, primary screen, luciferase reporter cells, uHTS; TWEAK-stimulated Fn14 reporter cells, luciferase luminescence, 8 h; inhibition, % at 10 µM; 360,000 tested, 2% active; in the data active = inhibition above about 50%
TROY NFkB inh: inhibitors of TROY-driven NF-kB signaling, primary screen, Q293 LMP1-TROYcd cells, NF-kB luciferase, uHTS; Q293 LMP1-TROYcd NF-kB luciferase reporter, 4 h; inhibition, % at 10 µM; 360,000 tested, 0.98% active;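 active = compounds whose plate-normalised and pattern-corrected inhibition of the luciferase reporter signal at the single screening dose is 50% or more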
LGR2 inh: inhibitors of bursicon-induced LGR2 CRE-luciferase signal, primary screen, cell-based, HEK293, CRE-luciferase reporter, bursicon stimulation; inhibition, % at 9.99 µM; 380,000 tested, 0.35% active; bursicon-stimulated, 4 h; Drosophila bursicon receptor LGR2 (rickets);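 active = drop in luminescence signal, shown as inhibition above about 50% in the replicate tests, limit read from the data, passing the limit was not always enough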;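 also: agonist challenge used bursicon conditioned medium at about half maximal strength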
Xi reactivation: activators of inactive X chromosome reactivation, primary screen, imaging, XiGFP fibroblasts, GFP high-content imaging, set 2 | XiGFP mouse fibroblasts, % GFP-positive cells imaging, 3 d; cells co-treated with 5-aza-dC sensitizer; scaled so ellipticine positive control = 100% | activation, % at 7.58 µM | 360,000 tested, 0.055% active;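 active = mean normalized replicate activation at least 10% and every replicate at or above 10%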;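 also: 0% = median of on-plate neutral control wells and 100% = ellipticine 6 µM median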
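material = 68-5-11 XiGFP fibroblast line | medium = DMEM plus 5-aza-dC sensitizer | schedule = 3 days compound exposure | benchmarks = positive control ellipticine, 6 µM final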
Active calls of the source: *; ? = inconclusive; . = no result shown. Hits are enriched below; roughly 2% of the tested compounds scored in any of these assays.

SMILES	CaV13 FRET inh	TWEAK Fn14 block	TROY NFkB inh	LGR2 inh	Xi reactivation
C[C@@H]1CCCCO[C@@H](CN(C)C)[C@H](C)CN([C@@H](C)CO)C(=O)c2cc(NC(=O)NC3CCCCC3)ccc2O1	.	.	.	2	0
O=C(C1CCCC1)N1[C@H](CO)[C@@H]2c3ccccc3NC[C@@H]21	.	.	.	4	0
N/C(=N\OC(=O)c1ccc(Cl)cc1)c1ccc(Cl)cc1	-6	-6	-51	.	.
CC(C)c1nnc(NC(=O)CCS(=O)(=O)c2nc(-c3cccs3)cc(C(F)(F)F)n2)s1	-4	62*	50*	.	.
C[C@H]1CN([C@@H](C)CO)C(=O)c2cc(C#CCN(C)C)cnc2O[C@@H]1CN(C)C(=O)CN1CCOCC1	.	.	.	1	0
O=C1N/C(=C/c2ccc(N3CCOCC3)o2)C(=O)N1c1ccccc1	-17	53*	20	-5	1
O=C(Nc1ccc(Oc2c(F)c(F)c(F)c(F)c2F)cc1)OC1CCN2Cc3ccccc3N=C12 (configuration not stated)	.	37	61*	.	.
COc1ccc(S(=O)(=O)N(C)C[C@@H]2Oc3c(NC(=O)Nc4ccccc4)cccc3C(=O)N([C@H](C)CO)C[C@@H]2C)cc1	.	.	.	23	0
CCOc1cc(/C=N/NC(=O)COc2ccc(Cl)cc2)ccc1OS(=O)(=O)c1ccccc1	.	54*	27	.	.
CCOc1ccc(-n2c(C)c(C(C)=O)c3cc(O)ccc32)cc1	-3	64*	35	14	0
COc1ccc(-c2nn(-c3ccccc3)cc2/C=N/NC(=O)c2cccc(S(=O)(=O)Nc3ccccc3Cl)c2)cc1	-2	56*	16	0	0
Cc1ccc(S(=O)(=O)Nc2ccc3c(c2)C(=O)N([C@@H](C)CO)C[C@H](C)[C@@H](CN(C)C(=O)Nc2c(C)noc2C)O3)cc1	.	.	.	-7	0
CC(C)NC(=O)N[C@H]1CC[C@@H](CC(=O)N2CCCCC2)O[C@H]1CO	.	.	.	20	0
COc1cccc(CNc2nc3cc(-c4ccccc4)sc3c(=O)n2C)c1	-10	30	19	5	0
Cc1ccc(C(=O)Nc2sc3c(c2C(=O)O)CCCCC3)o1	-5	65*	-31	-9	.
Cc1ccc(OCCCCCCN2CCNCC2)c(Br)c1	-16	58*	49	?	0
CC(=O)c1ccc(-c2cnc3c(NC=O)cc(-c4ccccc4Oc4ccccc4)cn23)cc1	-5	59*	14	-3	0
CC(=O)N(C)C[C@@H]1Oc2ncc(-c3cccnc3)cc2C(=O)N([C@@H](C)CO)C[C@H]1C	.	.	.	31	0
Cc1ccccc1Oc1nc2c(C)cccn2c(=O)c1/C=C(\C#N)C(=O)Nc1c(C)n(C)n(-c2ccccc2)c1=O	-3	52*	44	4	0
COCC(=O)N1CC2(C1)[C@@H](c1ccc(-c3ccc(F)cc3)cc1)[C@@H](CO)N2C(C)=O	.	.	.	-2	0
CCOC(=O)c1sc2ccccc2c1OC(=O)c1ccccc1	0	35	7	.	.
CO[C@@H]1CN(C)C(=O)c2ccc(NC(=O)NC(C)C)cc2OC[C@H](C)N(CCC(F)(F)F)C[C@@H]1C	.	.	.	2	0
CCC(=O)N[C@H]1CC[C@H](CC(=O)NCC2CC2)O[C@H]1CO	.	.	.	-2	0
O=C(C[C@@H]1C[C@@H]2c3cc(NC(=O)c4cccnc4)ccc3O[C@@H]2[C@H](CO)O1)NCC(F)(F)F	.	.	.	11	0
Cc1noc(C)c1S(=O)(=O)N(C)C[C@@H]1Oc2ccc(NS(=O)(=O)c3ccccc3)cc2C(=O)N([C@@H](C)CO)C[C@@H]1C	.	.	.	-16	0
SMILES	CaV13 FRET inh	TWEAK Fn14 block	TROY NFkB inh	LGR2 inh	Xi reactivation
C[C@H](CO)N1C[C@H](C)[C@@H](CN(C)Cc2ccc(-c3ccccc3)cc2)Oc2ccc(NC(=O)Cc3cn(C)c4ccccc34)cc2C1=O	.	.	.	-9	0
COCCN(CC(=O)NC1CCCCC1)C(=O)/C=C/C(=O)c1ccc(OC)cc1O	-19	74*	58*	?	1
COc1ccccc1-c1cc(C(F)(F)F)nc(S(=O)(=O)CCCC(=O)NC(C)C)n1	.	39	-5	.	.
O=C(CCCN1C(=O)/C(=C/c2cccs2)SC1=S)Nc1cccc(O)c1	-4	25	21	-1	0
C[C@H](CO)N1C[C@H](C)[C@@H](CN(C)C(=O)c2ccc(F)cc2)Oc2ncc(C#CCN(C)C)cc2C1=O	.	.	.	8	-1
Cc1cc(C)c2cc(C(=O)Nc3ccc4c(c3)OCO4)[nH]c2c1	-5	.	.	3	0
COc1ccc2cc3cc(C(=O)NCCc4ccc(OC)c(OC)c4)oc3nc2c1	-4	66*	15	.	.
Cc1ccc(S(=O)(=O)c2cc3ccccc3oc2=Nc2ccc3c(c2)OCCO3)cc1	-6	81*	13	0	0
Cc1c([N+](=O)[O-])cnc(Sc2ccccc2)c1[N+](=O)[O-]	-3	84*	63*	?	0
CCCCC1CCC(c2nc(-c3ccccn3)no2)CC1 (configuration not stated)	-1	56*	25	.	.
Cc1nc(Nc2ccc(Cl)cc2)c2nnn(Cc3ccccc3)c2n1	-7	27	26	-2	0
Cc1cc(Sc2nnc(N)s2)c2ccccc2n1	0	90*	37	58*	0
CCOC(=O)c1c(C)[nH]c(C(=O)COC(=O)CNC(=O)C2CCCCC2)c1C	-4	10	69*	-13	.
Fc1cccc(Cc2c(-c3ccco3)nc3ccc(Br)cn23)c1	-5	45	4	-3	0
Cc1cc(CNC(=O)COc2ccc(F)cc2F)c2ccccc2n1	-2	4	4	-21	0
CSc1ccccc1CNc1nc(NCC2CC2)nc2ccsc12	-6	29	52*	32	0
COc1ccc(NC(=O)CSCC(=O)NCc2ccco2)cc1	-2	13	-8	-16	0
CCc1nnc(NC(=O)c2cc3ccccc3oc2=O)s1	-6	4	-34	.	.
Nc1ccc2cc3[nH]c4cc(N)ccc4c3nc2c1	-13	-32	-37	.	63*
CC(=O)COc1ncn(-c2ccccc2)n1	.	87*	.	.	.
O=c1oc2ccc3ccccc3c2cc1-c1nnc(-c2ccccc2)o1	.	-11	-34	.	.
